Experimental data gathered from unrelated publications.
Each line is one published result; the experiments were not run side by side.
Effect on: cell growth or viability

COc1ccc(Nc2ncnc3c2ncn3Cc2ccc(C(=O)NO)cc2)cc1 — IC50 (MM1.S; MTT; 72 h): 2040 nM
COc1cccc2c1C(=O)c1c(O)c3c(c(O)c1C2=O)C[C@@](O)(C(=O)CO)C[C@@H]3O[C@H]1C[C@H](N)[C@H](O)[C@H](C)O1 — IC50 (SW480; MTT; 24 h): 790 nM
NNc1nc2c(Cl)cc(Cl)cc2c(=O)n1-c1ccc(Cl)cc1 — IC50 (SW480; MTT; 48 h): > 200000 nM
CCCN1CC(Oc2ccc([C@@H]3c4[nH]c5ccccc5c4C[C@@H](C)N3CC(C)(C)F)cc2)C1 — IC50 (CAMA-1): 126 nM
CC1(P2(=O)CCCCC2)C=CCC=C1 — IC50 (SW480; MTT; 72 h): > 100000 nM
CCOc1cc2ncc(C#N)c(Nc3ccc(OCc4ccccn4)c(Cl)c3)c2cc1NC(=O)/C=C/CN(C)C — IC50 (NCI-N87; ATP luminescence): 18.5 nM
COc1cccc2c1C(=O)c1c(O)c3c(c(O)c1C2=O)C[C@@](O)(C(=O)CO)C[C@@H]3O[C@H]1C[C@H](N)[C@H](O)[C@H](C)O1 — IC50 (HGC-27; 96 h): 166 nM
O=C(NO)c1ccc(Cn2cnc3c(Nc4cccc([N+](=O)[O-])c4)ncnc32)cc1 — IC50 (MM1.S; MTT; 72 h): 1560 nM
C#Cc1cccc(Nc2ncnc3cc(OCCOC)c(OCCOC)cc23)c1 — IC50 (SW480; MTT; 48 h): 11200 nM
CC(=O)Nc1ccc(O)cc1 — IC50 (THLE-2; MTT): 28600 nM
O=C(NO)c1ccc(Cn2cnc3c(Nc4ccc(F)c(Cl)c4)ncnc32)cc1 — IC50 (MM1.S; MTT; 72 h): 2690 nM
COc1c(Cl)cccc1Nc1c(-c2ccncc2OC[C@@H]2COCCO2)[nH]c2c1C(=O)NCC2 — IC50 (NCI-N87; ATP luminescence): 12.7 nM
NNc1nc2ccc(Br)cc2c(=O)n1-c1ccccc1 — IC50 (SW480; MTT; 48 h): 136000 nM
C=C1CC[C@@H]2[C@](C)(CO)[C@H](O)CC[C@@]2(C)[C@@H]1C/C=C1/C(=O)OC[C@H]1O — IC50 (SW480; MTT; 24 h): 5080 nM
CN(C)C(=O)Nc1nc2ccc(Br)cc2c(=O)n1-c1ccccc1 — IC50 (SW480; MTT; 48 h): > 200000 nM
Nc1ccccc1NC(=O)c1ccc(Cn2cnc3c(Nc4ccc(Cl)cc4)ncnc32)cc1 — IC50 (MM1.S; MTT; 72 h): 1130 nM
O=c1c2cc(Cl)cc(Cl)c2nc(NNc2cccc(Cl)c2)n1-c1ccccc1 — IC50 (SW480; MTT; 48 h): > 200000 nM
CC1(P2(=O)CCCCC2)CCCCC1 — IC50 (SW480; MTT; 72 h): > 100000 nM
Cc1ccc(NNc2nc3c(Cl)cc(Cl)cc3c(=O)n2-c2ccccc2)cc1 — IC50 (SW480; MTT; 48 h): 132000 nM
Cc1nc(Nc2ncc(C(=O)Nc3c(C)cccc3Cl)s2)cc(N2CC[C@H](O)C2)n1 — IC50 (Toledo; ATP luminescence; 72 h): > 10000 nM
O=C(NO)Nc1nc2c(Cl)cc(Cl)cc2c(=O)n1-c1ccc(Cl)cc1 — IC50 (SW480; MTT; 48 h): > 200000 nM
Cc1cc2c(C(=O)O)cccc2n1-c1nc2c(c(NCc3ccccc3)n1)CCCN2 — IC50 (MM1.S; 72 h): 900 nM
